The source of these data is ChEMBL document CHEMBL3259666, “Discovery of a neuroprotective chemical, (S)-N-(3-(3,6-dibromo-9H-carbazol-9-yl)-2-fluoropropyl)-6-methoxypyridin-2-amine [(-)-P7C3-S243], with improved druglike properties” (J Med Chem, 2014).

Active and inactive are the calls of the source. The rule behind the calls is not given here.

Series [1] deals with Mus musculus. Put plainly: Neuroprotective activity in wild type C57BL/J6 mouse assessed as survival of newborn hippocampal neurons at 10 uM, icv administered for 7 days by BrdU staining-based immunohistochemical analysis relative to vehicle-treated control. In kind it is functional, organism-based. Put shortly: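 Adult (12 week old) C57BL/J6 mice, environmentally deprived; compound infused via osmotic minipump into left lateral ventricle at 0.5 μL/h for 7 days. BrdU IP 50 mg kg–1 day–1 for 6 days during infusion; perfusion 24 h after last BrdU. BrdU+ cells in SGZ/dentate gyrus of contralateral hemisphere counted in every fifth 40 μm section, normalized to dentate gyrus volume; mean ± SEM.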
Background: Uptake of a labelled nucleoside into DNA is a usual measure of proliferation.

Series [2] in a line: Half life in mouse at 20 mg/kg, po by HPLC/MS/MS analysis. In kind it is ADME, organism-based. The conditions noted are these: in vivo. Also noted: dose 20 mg/kg, route oral. Put shortly: (§1)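 Mouse PK. Compound formulated in 5% DMSO/10% cremophor EL/85% D5W (pH 7.2) and given IV, IP or by oral gavage. Mice killed at varying times with CO2. Citrated plasma and PBS brain homogenate (3-fold volume) were protein-precipitated with acetonitrile containing 0.15% formic acid and analysed by HPLC/MS/MS against spiked blank standards. Noncompartmental analysis was used, with F = (AUCoral/AUCIV)×(DoseIV/Doseoral)×100%. Values are mean ± SEM.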

Series [3] concerns Brain. Description: Bioavailability in mouse brain at 20 mg/kg, po by HPLC/MS/MS analysis. The note with it: in vivo. In kind it is ADME, organism-based. An outline of the steps:
as §1

Series [4] concerns Brain. Description: Bioavailability in mouse brain at 20 mg/kg, ip by HPLC/MS/MS analysis. In kind it is ADME, organism-based. The conditions noted are these: in vivo. Put shortly:
as §1

The test system of series [5] is Brain. Put plainly: AUC in mouse brain at 20 mg/kg, ip by HPLC/MS/MS analysis. In kind it is ADME, organism-based. The note with it: in vivo. Also noted: dose 20 mg/kg, route intraperitoneal. Put shortly: as §1
In series [6] the test system is Mus musculus. Put plainly: Neuroprotective activity in wild type C57BL/J6 mouse assessed as survival of newborn hippocampal neurons at 0.1 to 10 uM, icv administered for 7 days by BrdU staining-based microscopy relative to vehicle-treated control. In kind it is functional, organism-based. Put shortly: (§2)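 Adult (12-week) wild-type C57BL/J6 mice. Compound infused ICV into the left lateral ventricle by osmotic minipump at 0.5 μL/h for 7 days, with BrdU 50 mg/kg/day IP for 6 days. Perfused 24 h after the last BrdU dose. BrdU antigen unmasked (formamide/SSC at 65 °C, then 2 M HCl); anti-BrdU staining. BrdU+ cells in the contralateral dentate gyrus SGZ counted in every fifth 40 μm section and normalised to dentate gyrus volume.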

Series [7] can be described thus: Half life in monkey liver microsomes. In kind it is ADME, Macaca mulatta. The conditions noted are these: rhesus monkey.
In series [8] the test system is Mus musculus. Description: Toxicity in C57Bl/6 mouse assessed as effect on behavior up to 10 mg/kg/day, ip bid administered for 21 days. In kind it is organism-based. The conditions noted are these: in vivo, 504 h. Also noted: route intraperitoneal.
Another series deals with Liver. Description: Half life in mouse liver microsomes. In kind it is ADME. (Liver microsomes are vesicles of endoplasmic reticulum, rich in cytochrome P450 enzymes.)
Series [9] has as its system Liver microsome. Description: Half life in rat liver microsomes. In kind it is ADME.
In series [10] the test system is Mus musculus. Put plainly: Neuroprotective activity in substantia nigra of C57Bl/6 mouse neurogenesis model assessed as protection from MPTP-induced cell death in mature neurons at 1 mg/kg/day, ip bid administered for 21 days by immunohistochemical analysis relative to vehicle-treated control. In kind it is functional, organism-based. Put shortly: (§3)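 MPTP model in adult male C57Bl/6 mice, individually housed 1 week. MPTP free base 30 mg/kg/day IP for 5 days. From day 6 (24 h after the last MPTP dose), compound or vehicle given IP twice daily for 21 days. Mice were then perfused with 4% paraformaldehyde. SNc sectioned at 30 μm intervals and every fourth section stained for TH (DAB, hematoxylin counterstain). TH+ cells counted blinded; mean ± SEM, compared with vehicle + MPTP.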

Series [11] deals with Mus musculus. Description: Toxicity in C57Bl/6 mouse assessed as effect on appearance up to 10 mg/kg/day, ip bid administered for 21 days. In kind it is organism-based. Also noted: route intraperitoneal. The note with it: in vivo, 504 h.
Series [12] concerns Brain. Description: AUC in mouse brain at 10 mg/kg, ip by HPLC/MS/MS analysis. In kind it is ADME, organism-based. Also noted: dose 10 mg/kg, route intraperitoneal. The note with it: in vivo. An outline of the steps:
as §1

Series [13] concerns Brain. Description: Bioavailability in mouse brain at 10 mg/kg, ip by HPLC/MS/MS analysis. In kind it is ADME, organism-based. The note with it: in vivo. Put shortly:
as §1

The test system of another series is Hepatocyte. Put plainly: Half life in mouse hepatocytes. In kind it is ADME, cell-based.
The test system of series [14] is Plasma. Put plainly: Bioavailability in mouse plasma at 20 mg/kg, ip by HPLC/MS/MS analysis. In kind it is ADME, organism-based. The note with it: in vivo. Put shortly: as §1
Series [15] concerns Brain. Description: AUC in mouse brain at 10 mg/kg, iv by HPLC/MS/MS analysis. In kind it is ADME, organism-based. The note with it: in vivo. Also noted: dose 10 mg/kg, route intravenous. Put shortly: as §1
The test system of series [16] is Mus musculus. Put plainly: Neuroprotective activity in substantia nigra of C57Bl/6 mouse neurogenesis model assessed as protection from MPTP-induced cell death in mature neurons at 10 mg/kg/day, ip bid administered for 21 days by immunohistochemical analysis relative to vehicle-treated control. In kind it is functional. The conditions noted are these: route intraperitoneal. An outline of the steps: as §3

In series [17] the test system is Plasma. Description: Bioavailability in mouse plasma at 10 mg/kg, ip by HPLC/MS/MS analysis. The note with it: in vivo. In kind it is ADME, organism-based. Put shortly: as §1
A short description of series [18]: Half life in mouse at 10 mg/kg, iv by HPLC/MS/MS analysis. In kind it is ADME, organism-based. Also noted: dose 10 mg/kg, route intravenous. The note with it: in vivo. Put shortly:
as §1

In series [19] the test system is Liver microsome. Description: Half life in human liver microsomes. In kind it is ADME.
Series [20] concerns Brain. Description: AUC in mouse brain at 20 mg/kg, po by HPLC/MS/MS analysis. In kind it is ADME, organism-based. Also noted: dose 20 mg/kg, route oral. The conditions noted are these: in vivo. Put shortly:
as §1

Series [21] in a line: Half life in mouse at 10 mg/kg, ip by HPLC/MS/MS analysis. In kind it is ADME, organism-based. Also noted: dose 10 mg/kg, route intraperitoneal. The conditions noted are these: in vivo. An outline of the steps: as §1
A short description of series [22]: Half life in mouse at 20 mg/kg, ip by HPLC/MS/MS analysis. In kind it is ADME, organism-based. Also noted: dose 20 mg/kg, route intraperitoneal. The note with it: in vivo. An outline of the steps: as §1
In series [23] the test system is Mus musculus. Description: Neuroprotective activity in wild type C57BL/J6 mouse assessed as survival of newborn hippocampal neurons at 10 uM, icv administered for 7 days by BrdU staining-based microscopy relative to vehicle-treated control. In kind it is functional, organism-based. Put shortly:
as §2

Series [24] relates to Mus musculus. Put plainly: Neuroprotective activity in wild type C57BL/J6 mouse assessed as survival of newborn hippocampal neurons at 1 to 10 mg/kg/day, ip bid administered for 7 days by BrdU staining-based immunohistochemical analysis relative to vehicle-treated control. In kind it is functional, organism-based. Put shortly: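 Adult (12-week) wild-type C57BL/J6 mice. Compound given IP twice daily for 7 days, with BrdU 50 mg/kg/day IP. Perfused with 4% paraformaldehyde 24 h after the last BrdU dose. Anti-BrdU immunostaining after formamide/HCl unmasking. BrdU+ cells in the dentate gyrus SGZ counted in every fifth 40 μm section and normalised to dentate gyrus volume; mean ± SEM.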

The test system of series [25] is Plasma. Description: Bioavailability in mouse plasma at 20 mg/kg, po by HPLC/MS/MS analysis. The conditions noted are these: in vivo. In kind it is ADME, organism-based. Put shortly:
as §1

In series [26] the test system is Liver microsome. Put plainly: Half life in dog liver microsomes. In kind it is ADME, Canis lupus familiaris.
For series [27], the system named is Mus musculus. Put plainly: Toxicity in C57Bl/6 mouse assessed as effect on weight up to 10 mg/kg/day, ip bid administered for 21 days. Also noted: route intraperitoneal. The note with it: in vivo, 504 h. In kind it is organism-based.

Consider `NCC(O)Cn1c2ccc(Br)cc2c2cc(Br)ccc21` (stereo unspecified), for which, in the series with Mus musculus [1], the result was Active.

What is called half-life is how long it takes for the measured level to halve. With `COc1cccc(NCC(F)Cn2c3ccc(Br)cc3c3cc(Br)ccc32)n1` (racemic), the half-life in [2] is 9.6 h; in series [18], 7.4 h; in series [21], more than 24 h; in series [22], 15 h. Besides, the F is 29% in the series on Brain [3]; 48% with Brain [4]; 28% in the series on Brain [13]; 90% in the series with Plasma [14]; 66% in the series with Plasma [17]; 38% in the series with Plasma [25]. For the same molecule, the AUC in the series with Brain [5] amounted to 319 µg·min/g; with Brain [12] it was 189 µg·min/g; in the series on Brain [15], 671 µg·min/g; in the series on Brain [20], 388 µg·min/g. In addition, the outcome in the series with Mus musculus [6], in the series with Mus musculus [10], with Mus musculus [1], in the series on Mus musculus [23] and in the series on Mus musculus [24] was Active. Further, the t1/2 is 1.35 h in series [7]; 0.817 h in the series with Liver; more than 4 h in the series on Liver microsome [9]; more than 4 h with Hepatocyte; 1.95 h in the series with Liver microsome [19]; 0.75 h in the series with Liver microsome [26]. In addition, the Activity result in the series with Mus musculus [8] is on record as “Non-toxic”; in the series with Mus musculus [11] it was “Non-toxic”; in the series on Mus musculus [16], 85%; with Mus musculus [27], “Non-toxic”.

For `[N-]=[N+]=NCC(F)Cn1c2ccc(Br)cc2c2cc(Br)ccc21` (stereo unspecified), the result with Mus musculus [1] was inactive.
